The values that follow come from ChEMBL document CHEMBL3108674, “6-Alkoxy-5-aryl-3-pyridinecarboxamides, a new series of bioavailable cannabinoid receptor type 1 (CB1) antagonists including peripherally selective compounds” (J Med Chem, 2013).

In one data set the test system is Liver microsome. Kind of data set: Clearance in rat liver microsomes at 2 uM by LC-MS/MS analysis. It is filed as ADME. In a few lines: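 Rat liver microsomes at 0.5 mg/mL were incubated with 2 μM compound (final) and an NADPH-regenerating system. Aliquots were taken at 1, 3, 6, 9, 15, 25, 35 and 45 min and quenched in acetonitrile containing internal standard. Depletion was measured by LC-MS/MS. Clmic = −slope × 1000 / protein concentration (mg/mL), not corrected for microsomal protein binding.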
(In general: Microsomes from liver hold many membrane-bound enzymes, among them those of drug oxidation.)

The next data set deals with Cannabinoid receptor 2 (Homo sapiens, UniProt P34972). Kind of data set: Displacement of [3H]CP55940 from human CB2 receptor expressed in CHOK1 cells after 1 hr by liquid scintillation counting analysis. It is filed as cell-based, CHO-K1. In a few lines:
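Membranes from butyrate-treated (5 mM, 24 h) CHO-K1 cells stably expressing human CB2, incubated with 0.3 nM [3H]CP55940 and increasing ligand concentrations, 60 min, 30 °C, pH 7.4 Tris buffer with 0.1% fatty acid-free BSA and 1% DMSO; nonspecific binding with 10 μM CP55940; filtration, scintillation counting; tested in triplicate.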
A general note: Displacement assays read how much labelled ligand stays bound in the presence of the test substance.

The target of the next data set is Cannabinoid receptor 1 (Homo sapiens, UniProt P21554). Kind of data set: Displacement of [3H]CP55940 from human CB1 receptor expressed in CHOK1 cells after 1 hr by liquid scintillation counting analysis. It is filed as cell-based, CHO-K1.
Sequence of Cannabinoid receptor 1 (P21554 whole entry): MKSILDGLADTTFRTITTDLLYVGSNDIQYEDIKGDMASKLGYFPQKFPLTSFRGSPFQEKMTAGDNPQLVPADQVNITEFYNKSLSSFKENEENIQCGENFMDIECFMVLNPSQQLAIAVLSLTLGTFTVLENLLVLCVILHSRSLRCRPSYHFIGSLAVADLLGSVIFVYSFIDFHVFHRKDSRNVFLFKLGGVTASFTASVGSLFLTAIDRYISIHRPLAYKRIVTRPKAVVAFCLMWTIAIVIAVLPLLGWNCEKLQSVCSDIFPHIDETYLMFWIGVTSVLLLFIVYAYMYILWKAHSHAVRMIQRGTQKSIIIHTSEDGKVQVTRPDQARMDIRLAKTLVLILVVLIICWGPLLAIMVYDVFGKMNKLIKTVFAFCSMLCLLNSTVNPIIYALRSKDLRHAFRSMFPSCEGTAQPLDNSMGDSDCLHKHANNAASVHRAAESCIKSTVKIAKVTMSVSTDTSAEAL

Sequence of Cannabinoid receptor 2 (P34972 whole entry): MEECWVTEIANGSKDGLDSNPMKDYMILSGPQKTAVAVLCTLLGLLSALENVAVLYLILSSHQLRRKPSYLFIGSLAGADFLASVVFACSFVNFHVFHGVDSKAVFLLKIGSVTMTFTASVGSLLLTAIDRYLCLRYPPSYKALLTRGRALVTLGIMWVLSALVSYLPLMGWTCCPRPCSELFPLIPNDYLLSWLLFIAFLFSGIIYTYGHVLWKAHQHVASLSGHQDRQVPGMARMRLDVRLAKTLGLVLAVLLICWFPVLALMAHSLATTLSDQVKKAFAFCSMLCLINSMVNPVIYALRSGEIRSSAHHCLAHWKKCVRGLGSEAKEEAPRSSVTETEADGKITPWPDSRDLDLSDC

In the data set with Liver microsome, `Cc1cc(COc2ncc(C(=O)N[C@@H]3CCCC[C@H]3O)cc2-c2ccc(Cl)cc2)on1` returned a CLH of 151 µL/min/mg. Further, the Ki is above 10000 nM at Cannabinoid receptor 2 and 10.6 nM on Cannabinoid receptor 1.
With `O=C(N[C@@H]1CCCC[C@H]1O)c1cnc(OCC2CC2)c(-c2ccc(Cl)c(Cl)c2)c1`, the Ki came to 1260 nM on Cannabinoid receptor 2 and 305 nM on Cannabinoid receptor 1.
Turning to `O=C(N[C@@H]1CCCC[C@@H]1O)c1cnc(OCC2CC2)c(-c2ccc(Cl)cc2)c1`, the CLH in the data set with Liver microsome was found to be 163 µL/min/mg. Further, the Ki on Cannabinoid receptor 2 is above 5000 nM; at Cannabinoid receptor 1, 186 nM.
In the case of `O=C(N[C@@H]1CCCC[C@H]1O)c1cnc(OCc2ccncc2)c(-c2ccc(Cl)cc2)c1`, the CLH with Liver microsome stood at 118 µL/min/mg. For the same compound, the inhibition constant Ki on Cannabinoid receptor 2 was above 10000 nM; on Cannabinoid receptor 1, 58.7 nM.
Taken in the same sequence, the figures for `O=C(N[C@@H]1CCCC[C@H]1O)c1cnc(OC2CCCCC2)c(-c2ccc(Cl)cc2)c1` were 662 µL/min/mg, above 10000 nM and 3030 nM.
`O=C(N[C@@H]1CCCC[C@H]1O)c1cnc(OC2CCCC2)c(-c2ccc(Cl)cc2)c1`: the results for the Ki on Cannabinoid receptor 2 and on Cannabinoid receptor 1 were above 10000 nM and 374 nM, respectively.
For the compound `O=C(N[C@@H]1CCCC[C@H]1O)c1cnc(OCC2CC2)c(-c2ccccc2Cl)c1`, the Ki on Cannabinoid receptor 2 was above 10000 nM; on Cannabinoid receptor 1, 190 nM.
`O=C(N[C@@H]1CCCC[C@H]1O)c1cnc(CCC2CC2)c(-c2ccc(Cl)cc2)c1` returned a CLH with Liver microsome of 1503 µL/min/mg. The Ki at Cannabinoid receptor 2 is above 10000 nM; on Cannabinoid receptor 1, 16.7 nM.
In the case of `N#Cc1ccc(-c2cc(C(=O)N[C@@H]3CCCC[C@H]3O)cnc2OCC2CC2)cc1`, the results for the Ki on Cannabinoid receptor 2 and at Cannabinoid receptor 1 were above 10000 nM and 23.6 nM, respectively.
For the compound `CS(=O)(=O)Nc1ccc(-c2cc(C(=O)N[C@@H]3CCCC[C@H]3O)cnc2OCC2CC2)cc1`, the Ki on Cannabinoid receptor 2 was above 10000 nM; on Cannabinoid receptor 1, 1900 nM.
Regarding `O=C(N[C@@H]1CCCC[C@H]1O)c1ccc(OCC2CC2)c(-c2ccc(Cl)cc2)n1`, the Ki came out at 863 nM at Cannabinoid receptor 2 and 1830 nM at Cannabinoid receptor 1.
As for `CC(C)Oc1ncc(C(=O)N[C@@H]2CCCC[C@H]2O)cc1-c1ccc(Cl)cc1`, the Ki at Cannabinoid receptor 2 is above 10000 nM; on Cannabinoid receptor 1, 1070 nM.
The compound `O=C(N[C@@H]1CCCC[C@H]1O)c1cnc(OCc2ncccn2)c(-c2ccc(Cl)cc2)c1` yielded a CLH in the data set with Liver microsome of 12 µL/min/mg. The inhibitory constant (Ki) was above 10000 nM at Cannabinoid receptor 2 and 51.6 nM at Cannabinoid receptor 1.
As for `O=C(O)c1ccc(-c2cc(C(=O)N[C@@H]3CCCC[C@H]3O)cnc2OCC2CC2)cc1`, the Ki on Cannabinoid receptor 2 and at Cannabinoid receptor 1 was above 10000 nM in each case.
With `O=C(N[C@@H]1CCCC[C@H]1O)c1cnc(OCC(F)(F)F)c(-c2ccc(Cl)cc2)c1`, in the data set on Liver microsome, the CLH was 23 µL/min/mg. Moreover, the Ki on Cannabinoid receptor 2 was above 7000 nM; at Cannabinoid receptor 1 it was 12.4 nM.
The compound `O=C(N[C@@H]1CCCC[C@H]1O)c1cnc(OCC2CC2)c(-c2ccc(F)cc2)c1` showed a CLH with Liver microsome of 37 µL/min/mg. In addition, the figures for the Ki on Cannabinoid receptor 2 and on Cannabinoid receptor 1 were above 10000 nM and 42.8 nM, respectively.
As to `NC(=O)c1ccc(-c2cc(C(=O)N[C@@H]3CCCC[C@H]3O)cnc2OCC2CC2)cc1`, the Ki on Cannabinoid receptor 2 was above 10000 nM; on Cannabinoid receptor 1, above 8000 nM.
As for `O=C(N[C@@H]1CCCC[C@H]1O)c1cc(-c2ccc(Cl)cc2)c(OCC2CC2)cn1`, the figures for the inhibition constant Ki on Cannabinoid receptor 2 and on Cannabinoid receptor 1 were 1530 nM and above 7000 nM, respectively.
For `O=C(NN1CCCCC1)c1cnc(OCC2CC2)c(-c2ccc(Cl)cc2)c1`, the inhibition constant Ki is above 10000 nM at Cannabinoid receptor 2 and 563 nM on Cannabinoid receptor 1.
For `O=C(N[C@@H]1CCCC[C@H]1O)c1cnc(OCC2CC2)c(-c2ccc(Cl)cc2)n1`, the Ki at Cannabinoid receptor 2 is 801 nM; at Cannabinoid receptor 1 it was 25.8 nM.
In the data set on Liver microsome, `C[C@](O)(CNC(=O)c1cnc(OCC2CC2)c(-c2ccc(Cl)cc2)c1)C1CC1` yielded a CLH of 2.4 µL/min/mg. For the same compound, the Ki at Cannabinoid receptor 2 was above 10000 nM; on Cannabinoid receptor 1, 34.3 nM.
`O=C(N[C@@H]1CCCC[C@H]1O)c1cnc(OCC2CC2)c(-c2cc(C(F)(F)F)ccc2Cl)c1`: in the data set with Liver microsome, the CLH was found to be 59 µL/min/mg. For the same compound, the inhibition constant Ki was 2080 nM at Cannabinoid receptor 2 and 67.7 nM on Cannabinoid receptor 1.
`O=C(N[C@@H]1CCCC[C@H]1O)c1cnc(OCc2cccnc2)c(-c2ccc(Cl)cc2)c1` returned a CLH in the data set with Liver microsome of 374 µL/min/mg. In addition, the values for the Ki at Cannabinoid receptor 2 and on Cannabinoid receptor 1 were above 10000 nM and 23.5 nM, respectively.
In the data set on Liver microsome, `O=C(N[C@@H]1CCCC[C@H]1O)c1cnc(OCc2ccccn2)c(-c2ccc(Cl)cc2)c1` showed a CLH of 44 µL/min/mg. Besides, the figures for the Ki at Cannabinoid receptor 2 and on Cannabinoid receptor 1 were above 10000 nM and 139 nM, respectively.
In turn, `CN(CC1CC1)c1ncc(C(=O)N[C@@H]2CCCC[C@H]2O)cc1-c1ccc(Cl)cc1` displayed a CLH with Liver microsome of 1730 µL/min/mg. Moreover, the Ki was above 10000 nM at Cannabinoid receptor 2 and 51.1 nM at Cannabinoid receptor 1.
`O=C(N[C@H]1CCCC[C@@H]1O)c1cnc(OCC2CC2)c(-c2ccc(Cl)cc2)c1`: the Ki on Cannabinoid receptor 2 was 2640 nM; at Cannabinoid receptor 1, 247 nM.
In the data set with Liver microsome, `O=C(N[C@H]1CCCC[C@H]1O)c1cnc(OCC2CC2)c(-c2ccc(Cl)cc2)c1` registered a CLH of 111 µL/min/mg. The Ki on Cannabinoid receptor 2 was above 7000 nM; at Cannabinoid receptor 1, 104 nM.
`O=C(N[C@@H]1CCCC[C@H]1O)c1cnc(OCC2CC2)c(-c2cccc(Cl)c2)c1`: the Ki at Cannabinoid receptor 2 is above 5000 nM; at Cannabinoid receptor 1, 129 nM.
On to `NS(=O)(=O)c1ccc(-c2cc(C(=O)N[C@@H]3CCCC[C@H]3O)cnc2OCC2CC2)cc1`, for which the Ki at Cannabinoid receptor 2 and at Cannabinoid receptor 1 was above 10000 nM in each case.
Take `O=C(N[C@@H]1CCCC[C@H]1O)c1cnc(Oc2ccccc2)c(-c2ccc(Cl)cc2)c1`: the CLH in the data set with Liver microsome is 353 µL/min/mg. Further, the figures for the Ki at Cannabinoid receptor 2 and at Cannabinoid receptor 1 were above 10000 nM and 1660 nM, respectively.
With `O=C(N[C@@H]1CCCC[C@H]1O)c1cnc(OCc2ccccc2)c(-c2ccc(Cl)cc2)c1`, the CLH with Liver microsome came out at 20 µL/min/mg. Besides, the Ki on Cannabinoid receptor 2 is above 10000 nM; on Cannabinoid receptor 1, 40.2 nM.
As for `O=C(N[C@@H]1CCCC[C@H]1O)c1cnc(OCC2CC2)c(-c2ccc(Cl)cc2Cl)c1`, the results for the Ki at Cannabinoid receptor 2 and on Cannabinoid receptor 1 were above 5000 nM and 122 nM, respectively.
Take `CCCCOc1ncc(C(=O)N[C@@H]2CCCC[C@H]2O)cc1-c1ccc(Cl)cc1`: the CLH in the data set with Liver microsome stood at 101 µL/min/mg. In addition, the figures for the Ki at Cannabinoid receptor 2 and at Cannabinoid receptor 1 were above 10000 nM and 43.8 nM, respectively.
Turning to `O=C(N[C@@H]1CCCC[C@H]1O)c1cc(-c2ccc(Cl)cc2)c(OCC2CC2)nn1`, the Ki on Cannabinoid receptor 2 was above 3000 nM; at Cannabinoid receptor 1 it was above 5000 nM.
In turn, `O=C(N[C@@H]1CCCC[C@H]1O)c1cnc(OCC2CC2)c(-c2ccc(OC(F)(F)F)cc2)c1` came in with a CLH in the data set on Liver microsome of 0 µL/min/mg. The Ki on Cannabinoid receptor 2 was above 10000 nM; on Cannabinoid receptor 1, 23.6 nM.
`O=C(N[C@@H]1CCCC[C@H]1O)c1cnc(OCC2CC2)c(-c2ccc(C(F)(F)F)cc2)c1`: the Ki was above 10000 nM on Cannabinoid receptor 2 and 18.5 nM at Cannabinoid receptor 1.
As for `Cc1c(C(=O)N[C@@H]2CCCC[C@H]2O)cc(-c2cc(C(F)(F)F)ccc2Cl)n1CC1CCCCC1`, the CLH with Liver microsome was 1323 µL/min/mg. The IC50 was above 5000 nM on Cannabinoid receptor 2 and 9.5 nM on Cannabinoid receptor 1.
Take `O=C(N[C@@H]1CCCC[C@H]1O)c1cnc(OC2CCCC2)c(-c2cc(C(F)(F)F)ccc2Cl)c1`: the CLH in the data set on Liver microsome is 367 µL/min/mg. In addition, the IC50 is 2390 nM at Cannabinoid receptor 2 and 395 nM on Cannabinoid receptor 1.
Consider `O=C(N[C@@H]1CCCC[C@H]1O)c1cnc(OC2CCC2)c(-c2ccc(Cl)cc2)c1`, for which the CLH with Liver microsome came out at 210 µL/min/mg. Moreover, the results for the Ki at Cannabinoid receptor 2 and at Cannabinoid receptor 1 were above 10000 nM and 208 nM, respectively.
In the case of `COc1ccc(-c2cc(C(=O)N[C@@H]3CCCC[C@H]3O)cnc2OCC2CC2)cc1`, the results for the Ki at Cannabinoid receptor 2 and on Cannabinoid receptor 1 were above 10000 nM and 66.4 nM, respectively.

As usually defined, the Ki is the dissociation constant of the complex between target and ligand, obtained from inhibition or displacement. For orientation: IC50 means the concentration that inhibits the measured activity by half. High values mean weaker potency in that assay, low ones greater potency in that assay.
